ChEMBL document CHEMBL1781898, “Orally active achiral N-hydroxyformamide inhibitors of ADAM-TS4 (aggrecanase-1) and ADAM-TS5 (aggrecanase-2) for the treatment of osteoarthritis” (Bioorg Med Chem Lett, 2011)

Legend:
[1] = Oral bioavailability in rat; type: ADME, organism-based; conditions: in vivo
[2] = Oral bioavailability in mouse; type: ADME, organism-based; conditions: in vivo
[3] = target: Matrix metalloproteinase-9 (Homo sapiens, UniProt P14780); experiment: Inhibition of recombinant human MMP-9 assessed as substrate cleavage after 20 hrs by fluorescence assay
Matrix metalloproteinase-9, sequence (P14780 whole entry): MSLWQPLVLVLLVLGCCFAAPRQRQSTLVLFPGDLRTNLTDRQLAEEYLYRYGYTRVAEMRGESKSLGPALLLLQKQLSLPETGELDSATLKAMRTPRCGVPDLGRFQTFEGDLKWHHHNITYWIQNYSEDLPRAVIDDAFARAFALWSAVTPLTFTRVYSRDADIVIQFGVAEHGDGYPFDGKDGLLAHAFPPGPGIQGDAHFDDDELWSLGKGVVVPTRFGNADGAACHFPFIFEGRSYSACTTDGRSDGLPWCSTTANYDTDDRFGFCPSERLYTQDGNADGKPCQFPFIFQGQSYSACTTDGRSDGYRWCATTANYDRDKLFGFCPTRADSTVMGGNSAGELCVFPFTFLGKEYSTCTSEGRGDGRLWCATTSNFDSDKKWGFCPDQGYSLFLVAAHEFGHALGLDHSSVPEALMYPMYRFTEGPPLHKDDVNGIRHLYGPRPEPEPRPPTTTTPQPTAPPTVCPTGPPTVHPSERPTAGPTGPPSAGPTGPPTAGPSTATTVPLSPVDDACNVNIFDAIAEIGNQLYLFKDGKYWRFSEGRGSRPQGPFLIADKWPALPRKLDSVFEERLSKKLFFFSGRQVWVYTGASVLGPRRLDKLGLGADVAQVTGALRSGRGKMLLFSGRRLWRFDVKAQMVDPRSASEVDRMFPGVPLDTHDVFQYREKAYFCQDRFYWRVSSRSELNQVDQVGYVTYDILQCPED
Method in brief: (§1)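 Enzyme inhibition IC50s derived from at least six measurements, standard errors normally <5% within an assay; a standard compound run to keep assay-to-assay variability within twofold.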

[4] = target: Matrix metalloproteinase-14 (Homo sapiens, UniProt P50281); experiment: Inhibition of recombinant human MMP-14 assessed as substrate cleavage after 20 hrs by fluorescence assay; method in brief: as §1
[5] = Half life in rat at 2 mg/kg, iv and 3 to 10 mg/kg, po; type: ADME, organism-based; conditions: in vivo
Collagenase 3 = Collagenase 3 (Homo sapiens, UniProt P45452); experiment: Inhibition of recombinant human MMP-13 assessed as substrate cleavage after 20 hrs by fluorescence assay; method in brief: as §1
[6] = Lipophilicity, log D of the compound; type: physicochemical; conditions: octanol/water
Cytochrome P450 1A2 = target: T1, Cytochrome P450 1A2 (Homo sapiens, UniProt P05177); experiment: Inhibition of CYP1A2; type: ADME
T1 sequence (P05177 whole entry): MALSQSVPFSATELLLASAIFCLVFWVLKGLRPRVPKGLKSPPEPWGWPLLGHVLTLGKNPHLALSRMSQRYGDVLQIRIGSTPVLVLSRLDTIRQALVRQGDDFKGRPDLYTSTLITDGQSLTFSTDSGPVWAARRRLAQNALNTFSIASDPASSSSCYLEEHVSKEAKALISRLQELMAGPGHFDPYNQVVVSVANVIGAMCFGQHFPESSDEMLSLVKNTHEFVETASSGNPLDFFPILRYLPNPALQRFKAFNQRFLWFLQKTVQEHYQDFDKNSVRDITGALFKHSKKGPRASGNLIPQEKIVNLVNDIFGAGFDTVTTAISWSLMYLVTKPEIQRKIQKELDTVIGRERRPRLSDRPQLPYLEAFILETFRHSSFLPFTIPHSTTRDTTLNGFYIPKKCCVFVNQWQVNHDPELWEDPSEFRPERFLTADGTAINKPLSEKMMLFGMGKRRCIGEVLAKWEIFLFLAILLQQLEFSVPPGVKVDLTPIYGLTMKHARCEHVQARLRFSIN
Method in brief: (§2)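 Inhibition of cytochrome P450 isoforms 1A2, 2C9, 2C19, 2D6 and 3A4, reported as pIC50.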

[7] = Intrinsic clearance in human hepatocytes measured per million cells; type: ADME, cell-based, Liver, Hepatocyte
Method in brief: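 Human hepatocyte metabolism; intrinsic clearance expressed as μL/min/10⁶ cells, reported as mean of six separate experiments.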

[8] = Volume of distribution at steady state in mouse; type: ADME, organism-based; conditions: in vivo, read-out: Vdss
[9] = Clearance in dog at 1 mg/kg, iv and 1 mg/kg, po; type: ADME, organism-based, Canis lupus familiaris; conditions: in vivo
Cytochrome P450 2C9 = Cytochrome P450 2C9 (Homo sapiens, UniProt P11712); experiment: Inhibition of CYP2C9; type: ADME; method in brief: as §2
Cytochrome P450 2C9, sequence (P11712 whole entry): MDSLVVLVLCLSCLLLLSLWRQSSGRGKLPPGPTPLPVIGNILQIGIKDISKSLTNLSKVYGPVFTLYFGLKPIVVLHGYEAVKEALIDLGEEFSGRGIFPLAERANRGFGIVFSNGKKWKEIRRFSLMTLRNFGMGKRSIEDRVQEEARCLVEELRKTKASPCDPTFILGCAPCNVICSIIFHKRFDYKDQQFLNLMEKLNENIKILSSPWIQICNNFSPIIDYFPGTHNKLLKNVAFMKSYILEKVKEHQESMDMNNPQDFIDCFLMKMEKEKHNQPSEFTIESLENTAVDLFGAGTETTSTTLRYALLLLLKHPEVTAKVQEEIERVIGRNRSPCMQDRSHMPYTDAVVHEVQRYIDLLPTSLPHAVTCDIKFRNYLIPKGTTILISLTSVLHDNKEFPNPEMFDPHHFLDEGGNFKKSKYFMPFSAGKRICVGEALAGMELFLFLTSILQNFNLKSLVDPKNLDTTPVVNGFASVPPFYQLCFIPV

[10] = Volume of distribution at steady state in rat at 2 mg/kg, iv and 3 to 10 mg/kg, po; type: ADME, organism-based; conditions: in vivo, read-out: Vdss
[11] = Absolute bioavailability in dog; type: ADME, organism-based, Canis lupus familiaris; conditions: in vivo
[12] = Volume of distribution at steady state in dog at 1 mg/kg, iv and 1 mg/kg, po; type: ADME, organism-based, Canis lupus familiaris; conditions: in vivo, read-out: Vdss
Interstitial collagenase = target: T2, Interstitial collagenase (Homo sapiens, UniProt P03956); experiment: Inhibition of recombinant human MMP-1 assessed as substrate cleavage after 20 hrs by fluorescence assay; method in brief: as §1
T2 sequence (P03956 whole entry): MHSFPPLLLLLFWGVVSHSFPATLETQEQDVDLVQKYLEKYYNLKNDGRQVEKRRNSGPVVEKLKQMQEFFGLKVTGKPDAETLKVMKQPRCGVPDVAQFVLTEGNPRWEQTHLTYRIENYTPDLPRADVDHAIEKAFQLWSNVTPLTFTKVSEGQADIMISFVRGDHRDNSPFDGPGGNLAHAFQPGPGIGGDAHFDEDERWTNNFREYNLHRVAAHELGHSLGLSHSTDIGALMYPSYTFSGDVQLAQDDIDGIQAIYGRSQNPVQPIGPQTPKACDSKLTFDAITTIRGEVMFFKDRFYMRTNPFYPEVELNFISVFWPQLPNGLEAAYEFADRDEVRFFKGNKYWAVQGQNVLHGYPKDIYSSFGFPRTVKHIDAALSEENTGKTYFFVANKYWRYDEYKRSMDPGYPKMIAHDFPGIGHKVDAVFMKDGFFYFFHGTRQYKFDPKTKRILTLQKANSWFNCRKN

[13] = Clearance in mouse; type: ADME, organism-based; conditions: in vivo
[14] = Inhibition of aggrecanase activity in human late stage diseased osteoarthritis cartilage explant assessed as inhibition of aggrecan degradation measuring ARGSVIL neo-peptide release
Cytochrome P450 2D6 = Cytochrome P450 2D6 (Homo sapiens, UniProt P10635); experiment: Inhibition of CYP2D6; type: ADME; method in brief: as §2
Cytochrome P450 2D6, sequence (P10635 whole entry): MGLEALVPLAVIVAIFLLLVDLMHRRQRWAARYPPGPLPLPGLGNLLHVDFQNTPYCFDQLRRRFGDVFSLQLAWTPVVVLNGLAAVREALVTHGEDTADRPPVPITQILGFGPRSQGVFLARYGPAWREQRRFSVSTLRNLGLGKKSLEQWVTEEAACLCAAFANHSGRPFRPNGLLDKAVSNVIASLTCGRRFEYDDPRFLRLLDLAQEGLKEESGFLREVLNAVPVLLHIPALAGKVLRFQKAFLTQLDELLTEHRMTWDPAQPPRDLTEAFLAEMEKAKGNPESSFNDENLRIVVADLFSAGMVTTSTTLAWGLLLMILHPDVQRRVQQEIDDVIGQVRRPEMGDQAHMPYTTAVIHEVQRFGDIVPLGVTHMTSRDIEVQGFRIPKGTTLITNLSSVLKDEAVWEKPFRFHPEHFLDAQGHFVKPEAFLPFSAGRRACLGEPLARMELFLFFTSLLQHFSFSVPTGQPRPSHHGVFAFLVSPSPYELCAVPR

Cytochrome P450 3A4 = Cytochrome P450 3A4 (Homo sapiens, UniProt P08684); experiment: Inhibition of CYP3A4; type: ADME; method in brief: as §2
Cytochrome P450 3A4, sequence (P08684 whole entry): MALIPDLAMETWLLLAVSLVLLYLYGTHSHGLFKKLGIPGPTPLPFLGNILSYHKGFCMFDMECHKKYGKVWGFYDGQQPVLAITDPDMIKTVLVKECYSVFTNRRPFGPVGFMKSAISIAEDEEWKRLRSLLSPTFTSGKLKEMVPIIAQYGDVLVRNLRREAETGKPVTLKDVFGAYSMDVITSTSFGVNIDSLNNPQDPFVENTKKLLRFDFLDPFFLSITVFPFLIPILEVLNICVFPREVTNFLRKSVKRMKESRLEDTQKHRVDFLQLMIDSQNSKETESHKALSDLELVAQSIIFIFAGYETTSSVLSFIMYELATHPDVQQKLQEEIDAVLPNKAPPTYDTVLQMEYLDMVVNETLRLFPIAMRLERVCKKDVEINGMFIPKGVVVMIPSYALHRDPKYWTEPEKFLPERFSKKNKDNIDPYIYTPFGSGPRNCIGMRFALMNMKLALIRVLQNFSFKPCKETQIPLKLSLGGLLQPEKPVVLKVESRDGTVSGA

[15] = Intrinsic clearance in human liver microsomes; type: ADME, Microsome
Method in brief: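 Human liver microsome metabolism; intrinsic clearance expressed as μL/min/mg, reported as mean of eight separate experiments.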

[16] = Inhibition of aggrecanase activity in IL-1-stimulated human osteoarthritis cartilage explant assessed as inhibition of aggrecan degradation measuring ARGSVIL neo-peptide release

What does the source list for `Cc1noc(C)c1CCC1CCN(S(=O)(=O)CC2(N(O)C=O)CCOCC2)CC1`?
bioavailability [1]: 45%; bioavailability [2]: 54%; IC50 [3]: > 25 µM; IC50 [4]: > 23 µM; half-life [5]: 8.9 h; IC50 (Collagenase 3): > 31 µM; logD [6]: 0.9; inhibition (INH) (Cytochrome P450 1A2): Not Active; hepatocyte CLint [7]: < 2 µL/min/1e6 cells; Vd [8]: 2.5 L/kg; clearance [9]: 13 mL/min/kg; inhibition (INH) (Cytochrome P450 2C9): Not Active; Vd [10]: 3 L/kg; bioavailability [11]: 52%; Vd [12]: 10.9 L/kg; IC50 (Interstitial collagenase): > 10 µM; clearance [13]: 30 mL/min/kg; IC50 [14]: 0.15 µM; inhibition (INH) (Cytochrome P450 2D6): Not Active; inhibition (INH) (Cytochrome P450 3A4): Not Active; microsomal CLint [15]: 3.1 µL/min/mg; IC50 [16]: 0.12 µM
